Screening results (PubChem BioAssay)
This is a sample that favours compounds with a hit; in the whole collection about 5.4% have one here.
T cruzi repl: T. cruzi replication inhibition; inhibition, % (test concentration not listed); AID 1885; T. cruzi beta-gal in NIH3T3, luminescence, 90 h; 300,000 compounds, 1.4% hits;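 active means mean inhibition across valid replicates above about 55%, limit read from the data; inconclusive means mean below that limit but half or more replicates reach it; inactive means mean below it, under half of replicates reach it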;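 further: signal also drops with host cell toxicity which is not excluded here; higher percent means less beta-gal luminescence so fewer parasites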
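Material: NIH/3T3 host cells with β-galactosidase reporter T. cruzi; Input: 5,000 host fibroblasts per well; Medium: DMEM, 2% fetal bovine serum; Compound: 50 nL DMSO compound solution per well; Schedule: 3 h host attachment, then at least 90 h co-culture; Detection: luminescent β-galactosidase signal after 60 min lysis.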
Mdm2-MdmX inh: inhibitors of human Mdm2/MdmX interaction; O15151+Q00987; SaOS-2 split-luciferase Mdm2/MdmX complementation, luminescence; inhibition, % at 8 µM; 330,000 compounds, 3% hits; AID 485346;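 active means inhibition of at least 50% at 8 µM in the primary screen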
SKKanGAS inh: inhibitors of SKKanGAS S. pyogenes growth in kanamycin (SK-promoter or general growth effect). BacTiter-Glo, 6 h. inhibition, % at 7.5 µM. 300,000 compounds, 1.3% hits. AID 1662;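 active means mean replicate score, as percent of positive control median, at least 50; inconclusive means mean below 50 but one replicate at or above 50; inactive means mean and every replicate below 50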;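 further: strain carries kanamycin resistance gene driven by streptokinase promoter and grows in 40 µg/ml kanamycin; loss of luminescence reflects streptokinase promoter inhibition or plain growth inhibition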
aSyn UTR inh: MLPCN primary screen, SNCA 5' untranslated region | alpha-synuclein 5'UTR reporter, inhibitor activity | inhibition, % (tested at 7.5 µM) | 300,000 compounds, 0.82% hits | AID 1813; in the data active means inhibition above about 60%; inconclusive means no clear call, values can overlap the other calls;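 further: H4 neuroglioblastoma cells stably carrying SNCA 5'UTR luciferase fusion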
CSC inhib: cancer stem cell inhibition. inhibition, % at 7.5 µM. AID 2717. cancer stem cell-like cells viability, luminescence. 300,000 compounds, 1.1% hits; in the data active means inhibition above about 75%; inconclusive means no clear call, values can overlap the other calls; tested in HMLE shEcad cells
A number is an active result; n = inactive; u = inconclusive; x = not tested or not shown; ! = not active in a repeat.

SMILES | T cruzi repl | Mdm2-MdmX inh | SKKanGAS inh | aSyn UTR inh | CSC inhib
COc1ccc(S(=O)(=O)Nc2cc3c4c(c2)CCC(=O)N4CCC3)cc1C | n | n | n | n | x
COc1ccc(C(=O)/C=C/C(=O)N(CC(=O)NC2CCCCC2)Cc2cccs2)c(O)c1 | n | n | n | 71 | 76
CC1CCC2(CC1)NC(=O)N(CC(=O)NC1CCCCC1C)C2=O (centres undefined) | x | n | x | x | x
CC(=O)N/C(=C\c1ccccc1)C(=O)OC(C)C(=O)Nc1ccccc1F (centres undefined) | x | n | x | x | n
CC1CCN(C(=O)c2ccc3c(c2)NC(=O)/C(=C/c2ccccc2)S3)CC1 | n | n | 76 | n | n
NS(=O)(=O)c1ccc(N/N=C/c2cn(-c3ccccc3)nc2-c2cccs2)cc1 | n | n | n | n | 81
O=C(Cc1ccccc1F)Nc1cccc(S(=O)(=O)N2CCOCC2)c1 | x | n | x | x | x
NC(=O)c1[nH]cnc1N | 57.9! | n | n | n | n
CCCCCCC(=O)NNC(=O)c1c(O)c2ccccc2n(CCC)c1=O | n | n | 92 | n | n
Cc1ccc(OCC(=O)N2CCCC(CO)(CCOc3ccccc3)C2)cc1 (centres undefined) | n | n | n | n | n
O=C1/C(=N\S(=O)(=O)c2cccs2)C([n+]2cccc(Cc3ccccc3)c2)=C([O-])c2ccccc21 | n | n | 106 | 85 | n
Cc1cc(C)c2nc(NCCCNC(=S)NCCCN(C)C)c(C#N)cc2c1 | n | n | n | 96 | n
CC(=O)Nc1ccc(NC2=C/C(=N/S(=O)(=O)c3cccs3)c3ccccc3C2=O)cc1 | 56.5 | n | n | 82.6 | n
COc1ccc2cc(CN(Cc3cccs3)Cc3nnnn3Cc3ccccc3)c(=O)[nH]c2c1 | n | n | n | n | n
CCCCc1ccc(NC(=S)NCc2cccs2)cc1 | 69 | n | n | n | n
CC(C)(C)c1ccccc1OCCCCCn1ccnc1 | 61 | n | 63 | n | n
O=C(N/N=C/c1ccc(Cl)cc1)c1sccc1OCc1ccc(F)cc1 | n | n | n | 72.5 | x
C/C(=N\Nc1nc2ccccc2[nH]1)c1ccccn1 | n | n | n | 86.7 | x
CC(C)(C)NC(=O)C(c1ccc(F)cc1)N(C(=O)CCC(=O)Nc1ccccn1)C1CCCC1 (centres undefined) | n | n | n | n | n
Cc1ccc(-c2cc3nc(-c4ccc(Br)cc4)cc(N)n3n2)cc1 | n | n | 75 | n | n
Cc1ccc2c(c1)C1CN(C)CCC1N2C(=O)c1cccc(S(=O)(=O)N2CC(C)CC(C)C2)c1 (centres undefined) | 80 | n | n | n | n
Cc1ccc(S(=O)(=O)Cn2nnnc2C(C(C)C)N2CCN(c3nc4ccccc4s3)CC2)cc1 (centres undefined) | 56 | n | n | n | n
Cc1ccc(C2(C)NC(=O)N(CC(=O)Nc3ccccc3C(=O)NC3CCCC3)C2=O)cc1 (centres undefined) | n | n | n | n | n
C=CCn1c(O)c(N=NC(=S)Nc2ccccc2C)c2cc(S(=O)(=O)N3CCOCC3)ccc21 | n | n | n | 79.5 | n
COc1ccc(-c2[nH]ncc2CN2CCC(O)(c3ccc(Cl)cc3)CC2)cc1 | x | n | n | 87 | n
SMILES | T cruzi repl | Mdm2-MdmX inh | SKKanGAS inh | aSyn UTR inh | CSC inhib
CCCCc1ccc(Nc2nc(CCC)cc(=O)[nH]2)cc1 | n | n | n | n | 102
CCCCCC/C(=N/O)c1ccccn1 | n | n | 94 | n | n
O=C(c1ccc2c3n(nc2c1)-c1ccccc1CO3)N1CCCCC1 | n | n | 51 | n | u
O=C(NCc1ccccc1)c1ccc(C(=O)N(C2CCCCC2)C2CCCCC2)cc1 | 61 | n | n | n | n
O=C(c1ccc2c3c(cccc13)CC2)C1CCCN(Cc2cccnc2)C1 (centres undefined) | 62.1 | n | n | n | x
Cc1cccc(Cn2nnc3c2C(=O)c2ccccc2C3=O)c1 | 61.0 | n | n | n | n
Cc1ccc(S(=O)(=O)NC(Cc2ccccc2)C(=O)NN)cc1 (centres undefined) | n | n | n | n | n
CN1CCN(c2ccccc2NC(=O)Cn2ncc3c([nH]c4ccccc43)c2=O)CC1 | n | n | n | n | n
Cc1onc(-c2ccccc2)c1NC(=O)N(CCC(=O)O)Cc1ccccc1 | n | n | n | n | n
O=[N+]([O-])c1cc(/C=N/O)ccc1Oc1cccc(Cl)c1 | n | n | n | n | n
O=C(/C=C/c1ccc2c(c1)OCO2)Nc1nc2ccccc2s1 | n | n | n | n | n
CC(C)(C)c1ccc(C(=O)NCCOc2ccccc2)cc1 | n | n | n | n | n
COc1ccc(NCc2ccc(OC)c(Cn3ccnc3)c2)c(OC)c1 | 56 | n | n | n | n
O=C(Nc1cccc(NC(=O)c2cccs2)c1)c1ccc2c(c1)OCCO2 | n | n | n | n | x
O=[N+]([O-])c1cccc(-c2nc(NCc3ccccc3)c3ccccc3n2)c1 | n | n | n | n | n
CCCN(CCC)S(=O)(=O)c1cc2c3c(c1)CCN3C(=O)CC2 | n | n | n | n | n
COc1ccc(CCN2CC(C(=O)NCCc3ccccn3)CCC2=O)cc1 (centres undefined) | n | n | 50 | n | n
CSC1=C(C#N)C(c2ccc(Cl)cc2)C2=C(CC(C)(C)CC2=O)N1 (centres undefined) | n | n | n | 71 | n
O=C(CC12CC3CC(CC(C3)C1)C2)N/N=C/c1ccc([N+](=O)[O-])o1 | 55.2 | n | n | n | n
Cc1ccccc1OCC(=O)OCC(=O)Nc1cc(S(=O)(=O)N2CCCCC2)ccc1Cl | n | n | n | n | n
Cc1ccc2c(c1)C1CN(C)CCC1N2C(=S)NC(=O)c1ccc(Br)cc1 (centres undefined) | 64 | n | n | n | n
Cc1ccc2cc(C#N)c(NCCNC(=S)NCCCN(C)C)nc2c1C | n | n | n | n | n
CC(C)(C)c1cc[n+](C2=C([O-])c3ccccc3C(=O)/C2=N\S(=O)(=O)c2ccccc2)cc1 | n | n | 86 | 84 | n
Cc1ccc(N)c2c1OCCC2=O | n | n | n | n | n
Cc1ccc2nc(NC(=O)c3ccccc3F)sc2c1 | n | n | n | n | n
SMILES | T cruzi repl | Mdm2-MdmX inh | SKKanGAS inh | aSyn UTR inh | CSC inhib
COc1ccccc1NC(C)=[N+](C)CCNS(=O)(=O)c1ccc(Cl)cc1 | n | n | n | n | n
CC1(NC(=O)NCCCCCCNC(=O)NC2(C)CCS(=O)(=O)C2)CCS(=O)(=O)C1 (centres undefined) | n | n | n | n | x
Cc1ccc(S(=O)(=O)Nc2cccc(C(=O)NC3CCN(Cc4ccccc4)CC3)c2)cc1F | 56 | n | n | n | n
Cc1ccccc1OCCNC(=O)CSc1ccc(C(F)(F)F)cc1[N+](=O)[O-] | n | n | n | n | n
CC(OC(=O)C1CCN(c2ccc(C(F)(F)F)cn2)CC1)C(=O)c1ccccc1 (centres undefined) | n | n | n | n | n
O=C(NC(=S)NNC(=O)c1ccccc1O)c1ccco1 | n | x | 65 | n | n
O=C(Nc1nc(-c2ccc(Cl)s2)cs1)c1cccs1 | 75.8 | n | n | n | n
O=C(CSc1nnc(-c2ccncc2)n1-c1ccc(Cl)cc1)NCc1cccs1 | n | n | n | n | n
COc1ccc(NC(=O)C(OC(=O)c2cnc(C)cn2)c2ccccc2)cc1Cl (centres undefined) | n | n | 51 | n | n
Cc1cccc(NC(=O)CN(C)C(=O)C2CC2)c1C | x | n | x | x | n
Cn1nc([N+](=O)[O-])nc1Sc1ccc(Cl)cc1 | 68.6 | n | n | n | n
